# Experimental data taken from ChEMBL document CHEMBL4428122, “Design, synthesis, and biological characterization of novel PEG-linked dimeric modulators for CXCR4” (Bioorg Med Chem, 2016).
# pIC50: −log10 of the molar value. Activity calls are given as the source filed them. No cut-off for these calls is given here. Non-standard residues stand in square brackets, D forms with d. Residues, ends and D or L forms follow the SMILES beside them.
# Key:
# [1] = biological target: T1, C-X-C chemokine receptor type 4 (Homo sapiens, UniProt P61073); assay: Antagonist activity at CXCR4 in human SupT1 cells assessed as inhibition of CXCL12-induced Ca2+ influx preincubated for 2 to 3 mins prior CXCL12-stimulation by fura-2/AM dye-based fluorescence analysis; assay type: functional, cell-based
# T1 sequence (P61073 whole entry): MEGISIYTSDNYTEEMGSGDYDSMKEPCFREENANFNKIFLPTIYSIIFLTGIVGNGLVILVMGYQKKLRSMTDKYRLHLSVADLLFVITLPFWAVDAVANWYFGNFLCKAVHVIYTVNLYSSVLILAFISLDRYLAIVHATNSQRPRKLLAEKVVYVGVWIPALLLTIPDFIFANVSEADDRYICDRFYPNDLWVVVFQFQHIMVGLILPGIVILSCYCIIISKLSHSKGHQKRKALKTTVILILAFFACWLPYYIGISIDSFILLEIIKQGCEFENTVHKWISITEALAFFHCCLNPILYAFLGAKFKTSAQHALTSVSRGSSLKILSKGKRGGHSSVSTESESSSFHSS
# In short: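 Fura-2/AM-loaded SUP-T1 cells (2 μM dye, 5 μM probenecid, 30 min; 2 × 10^6 cells/mL in Hepes pH 7.4 saline with Ca2+/Mg2+, glucose, 0.025% BSA) were pre-incubated with peptide for 2–3 min, then stimulated with SDF-1α. Fluorescence was read at ex 340/380 nm, em 510 nm.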
# [2] = biological target: T1, C-X-C chemokine receptor type 4; assay: Antagonist activity at CXCR4 in human SupT1 cells assessed as inhibition of CXCL12-induced cell migration at 100 nM preincubated for 2 hrs followed by CXCL12 addition measured after 3 hrs by Cell titer-Blue reagent-based transwell assay
# In short: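 SUP-T1 cells were washed in RPMI1640 with 0.5% BSA, and 1 × 10^6 cells were incubated with peptide for 2 h. Cells were then seeded in upper transwell chambers (5 μm pores) over a lower chamber with 10 nM SDF-1α, or buffer alone for background. Migration ran 3 h at 37°C. Migrated cells were expressed as % of seeded cells. At least three independent experiments, mean ± S.E.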
# SUP-T1 = assay: Cytotoxicity against human SupT1 cells at 100 nM; assay type: cell-based; conditions: sup-t1, 0.1 µM
# [3] = biological target: T1, C-X-C chemokine receptor type 4; assay: Binding affinity to CXCR4 (unknown origin) expressed in CHO cells measured after 40 mins by 12G5 antibody competition assay; assay type: cell-based; conditions: for pIC50: read-out: IC50
# [4] = biological target: T1, C-X-C chemokine receptor type 4; assay: Agonist activity at CXCR4 in human SupT1 cells assessed as increase in Ca2+ influx by fura-2/AM dye-based fluorescence analysis; assay type: functional, cell-based
# In short: (§1)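 They were loaded at 10^7 cells/mL with 2 μM fura-2/AM and 5 μM probenecid for 30 min, then resuspended at 2 × 10^6 cells/mL. After a 2 min baseline, peptide was added. Ex 340/380 nm, em 510 nm.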
# [5] = biological target: T1, C-X-C chemokine receptor type 4; assay: Agonist activity at CXCR4 in human SupT1 cells assessed as increase Ca2+ influx at 2 uM by fura-2/AM dye-based fluorescence analysis; assay type: functional, cell-based; in short: as §1
Molecule,antagonist activity (qualitative) [1],inhibition [2],Activity (SUP-T1),other results
CC(C)C[C@@H](N)C(=O)NCC(=O)N[C@H](C)C(=O)N[C@H](CO)C(=O)N[C@H](Cc1c[nH]c2ccccc12)C(=O)N[C@H](Cc1cnc[nH]1)C(=O)N[C@H](CCCNC(=N)N)C(=O)N[C@H](C)C(=O)N[C@H](CC(=O)O)C(=O)N[C@H](CCCCN)C(=O)NCCOCCOCCOCCC(=O)NCCCC[C@H](NC(=O)CCOCCOCCOCCNC(=O)[C@@H](CCCCN)NC(=O)[C@@H](CC(=O)O)NC(=O)[C@@H](C)NC(=O)[C@@H](CCCNC(=N)N)NC(=O)[C@@H](Cc1cnc[nH]1)NC(=O)[C@@H](Cc1c[nH]c2ccccc12)NC(=O)[C@@H](CO)NC(=O)[C@@H](C)NC(=O)CNC(=O)[C@H](N)CC(C)C)C(N)=O,Active,23%,Non-Toxic,–
CC(C)C[C@@H](N)C(=O)NCC(=O)N[C@H](C)C(=O)N[C@H](CO)C(=O)N[C@H](Cc1c[nH]c2ccccc12)C(=O)N[C@H](Cc1cnc[nH]1)C(=O)N[C@H](CCCNC(=N)N)C(=O)N1CCC[C@@H]1C(=O)N[C@H](CC(=O)O)C(=O)N[C@H](CCCCN)C(=O)NC(=O)[C@@H](CCCCN)NC(=O)[C@@H](CC(=O)O)NC(=O)[C@H]1CCCN1C(=O)[C@@H](CCCNC(=N)N)NC(=O)[C@@H](Cc1cnc[nH]1)NC(=O)[C@@H](Cc1c[nH]c2ccccc12)NC(=O)[C@@H](CO)NC(=O)[C@@H](C)NC(=O)CNC(=O)[C@H](N)CC(C)C,–,–,–,pIC50 [3]: 6.34
CC(C)C[C@@H](N)C(=O)NCC(=O)N[C@H](C)C(=O)N[C@H](CO)C(=O)N[C@H](Cc1c[nH]c2ccccc12)C(=O)N[C@H](Cc1cnc[nH]1)C(=O)N[C@H](CCCNC(=N)N)C(=O)N1CCC[C@@H]1C(=O)N[C@H](CC(=O)O)C(=O)N[C@H](CCCCN)C(=O)N[C@H](CCCCNC(=O)[C@H](CCCNC(=N)N)NC(=O)[C@H](Cc1ccc(O)cc1)NC(=O)[C@H](CO)NC(=O)[C@H](CC(C)C)NC(=O)[C@H](CO)NC(=O)[C@@H](NC(=O)[C@@H]1CCCN1C(=O)[C@@H](N)CCCCN)C(C)C)C(N)=O,–,–,–,Activity [4]: Active; pIC50 [3]: 6.30
CC(C)C[C@@H](N)C(=O)NCC(=O)N[C@H](C)C(=O)N[C@H](CO)C(=O)N[C@H](Cc1c[nH]c2ccccc12)C(=O)N[C@H](Cc1cnc[nH]1)C(=O)N[C@H](CCCNC(=N)N)C(=O)N1CCC[C@@H]1C(=O)N[C@H](CC(=O)O)C(=O)N[C@H](CCCCN)C(=O)NCCOCCOCCOCCOCCOCCC(=O)NCCCC[C@H](NC(=O)CCOCCOCCOCCOCCOCCNC(=O)[C@@H](CCCCN)NC(=O)[C@@H](CC(=O)O)NC(=O)[C@H]1CCCN1C(=O)[C@@H](CCCNC(=N)N)NC(=O)[C@@H](Cc1cnc[nH]1)NC(=O)[C@@H](Cc1c[nH]c2ccccc12)NC(=O)[C@@H](CO)NC(=O)[C@@H](C)NC(=O)CNC(=O)[C@H](N)CC(C)C)C(N)=O,Active,–,Non-Toxic,–
CC(C)C[C@@H](N)C(=O)NCC(=O)N[C@H](C)C(=O)N[C@H](CO)C(=O)N[C@H](Cc1c[nH]c2ccccc12)C(=O)N[C@H](Cc1cnc[nH]1)C(=O)N[C@H](CCCNC(=N)N)C(=O)N1CCC[C@@H]1C(=O)NCCOCCOCCOCCOCCOCCC(=O)NCCCC[C@H](NC(=O)CCOCCOCCOCCOCCOCCNC(=O)[C@H]1CCCN1C(=O)[C@@H](CCCNC(=N)N)NC(=O)[C@@H](Cc1cnc[nH]1)NC(=O)[C@@H](Cc1c[nH]c2ccccc12)NC(=O)[C@@H](CO)NC(=O)[C@@H](C)NC(=O)CNC(=O)[C@H](N)CC(C)C)C(N)=O,–,34%,Non-Toxic,–
CC(C)C[C@@H](N)C(=O)NCC(=O)N[C@H](C)C(=O)N[C@H](CO)C(=O)N[C@H](Cc1c[nH]c2ccccc12)C(=O)N[C@H](Cc1cnc[nH]1)C(=O)N[C@H](CCCNC(=N)N)C(=O)N1CCC[C@@H]1C(=O)N[C@H](CC(=O)O)C(=O)N[C@H](CCCCN)C(=O)O (H-[dL]G[dA][dS][dW][dH][dR][dP][dD][dK]-OH),–,–,–,pIC50 [3]: 5.70
CC(C)C[C@@H](N)C(=O)NCC(=O)N[C@H](C)C(=O)N[C@H](CO)C(=O)N[C@H](Cc1c[nH]c2ccccc12)C(=O)N[C@H](Cc1cnc[nH]1)C(=O)N[C@H](CCCNC(=N)N)C(=O)N1CCC[C@@H]1C(=O)N[C@H](C)C(=O)N[C@H](CCCCN)C(=O)NCCOCCOCCOCCC(=O)NCCCC[C@H](NC(=O)CCOCCOCCOCCNC(=O)[C@@H](CCCCN)NC(=O)[C@@H](C)NC(=O)[C@H]1CCCN1C(=O)[C@@H](CCCNC(=N)N)NC(=O)[C@@H](Cc1cnc[nH]1)NC(=O)[C@@H](Cc1c[nH]c2ccccc12)NC(=O)[C@@H](CO)NC(=O)[C@@H](C)NC(=O)CNC(=O)[C@H](N)CC(C)C)C(N)=O,Active,21%,Non-Toxic,–
CC(C)C[C@@H](N)C(=O)NCC(=O)N[C@H](C)C(=O)N[C@H](CO)C(=O)N[C@H](Cc1c[nH]c2ccccc12)C(=O)N[C@H](Cc1cnc[nH]1)C(=O)N[C@H](CCCNC(=N)N)C(=O)N1CCC[C@@H]1C(=O)N[C@H](CC(=O)O)C(=O)N[C@H](CCCCN)C(=O)NCCOCCOCCOCCOCCOCCC(=O)N[C@@H](CCCCNC(=O)CCOCCOCCOCCOCCOCCNC(=O)[C@H](CCCNC(=N)N)NC(=O)[C@H](Cc1ccc(O)cc1)NC(=O)[C@H](CO)NC(=O)[C@H](CC(C)C)NC(=O)[C@H](CO)NC(=O)[C@@H](NC(=O)[C@@H]1CCCN1C(=O)[C@@H](N)CCCCN)C(C)C)C(N)=O,–,–,–,Activity [4]: inactive
CC(C)C[C@@H](N)C(=O)NCC(=O)N[C@H](C)C(=O)N[C@H](CO)C(=O)N[C@H](Cc1c[nH]c2ccccc12)C(=O)N[C@H](Cc1cnc[nH]1)C(=O)N[C@H](CCCNC(=N)N)C(=O)N1CCC[C@@H]1C(=O)N[C@H](CC(=O)O)C(=O)N[C@H](CCCCN)C(=O)NCCOCCOCCOCCC(=O)N[C@@H](CCCCNC(=O)CCOCCOCCOCCOCCOCCNC(=O)[C@H](CO)NC(=O)[C@H](CC(C)C)NC(=O)[C@H](CO)NC(=O)[C@@H](NC(=O)[C@@H]1CCCN1C(=O)[C@@H](N)CCCCN)C(C)C)C(N)=O,–,–,–,Activity [4]: inactive
CC(C)C[C@@H](N)C(=O)NCC(=O)N[C@H](C)C(=O)N[C@H](CO)C(=O)N[C@H](Cc1c[nH]c2ccccc12)C(=O)N[C@H](Cc1cnc[nH]1)C(=O)N[C@H](CCCNC(=N)N)C(=O)N1CCC[C@@H]1C(=O)N[C@H](CC(=O)O)C(=O)N[C@H](CCCCN)C(=O)NCCOCCOCCOCCC(=O)N[C@@H](CCCCNC(=O)CCOCCOCCOCCNC(=O)[C@H](CC(C)C)NC(=O)[C@H](CO)NC(=O)[C@@H](NC(=O)[C@@H]1CCCN1C(=O)[C@@H](N)CCCCN)C(C)C)C(N)=O,–,–,–,Activity [4]: inactive
H-KPVSLSYR-OH,–,–,–,IC50 ([3]; cho): Not Active
CC(C)C[C@@H](N)C(=O)NCC(=O)N[C@H](C)C(=O)N[C@H](CO)C(=O)N[C@H](Cc1c[nH]c2ccccc12)C(=O)N[C@H](Cc1cnc[nH]1)C(=O)N[C@H](CCCNC(=N)N)C(=O)N1CCC[C@@H]1C(=O)N[C@H](CC(=O)O)C(=O)N[C@H](CCCCN)C(=O)NCCOCCOCCOCCC(=O)N[C@@H](CCCCNC(=O)CCOCCOCCOCCNC(=O)[C@H](CCCNC(=N)N)NC(=O)[C@H](Cc1ccc(O)cc1)NC(=O)[C@H](CO)NC(=O)[C@H](CC(C)C)NC(=O)[C@H](CO)NC(=O)[C@@H](NC(=O)[C@@H]1CCCN1C(=O)[C@@H](N)CCCCN)C(C)C)C(N)=O,–,–,–,Activity [5]: Active

# Now from value to molecule, other results behind:
antagonist activity (qualitative) [1],inhibition [2],Molecule,Activity (SUP-T1),other results
–,67%,CC(C)C[C@@H](N)C(=O)NCC(=O)N[C@H](C)C(=O)N[C@H](CO)C(=O)N[C@H](Cc1c[nH]c2ccccc12)C(=O)N[C@H](Cc1cnc[nH]1)C(=O)N[C@H](CCCNC(=N)N)C(=O)N1CCC[C@@H]1C(=O)N[C@H](CC(=O)O)C(=O)N[C@H](CCCCN)C(=O)NCCOCCOCCOCCC(=O)NCCCC[C@H](NC(=O)CCOCCOCCOCCNC(=O)[C@@H](CCCCN)NC(=O)[C@@H](CC(=O)O)NC(=O)[C@H]1CCCN1C(=O)[C@@H](CCCNC(=N)N)NC(=O)[C@@H](Cc1cnc[nH]1)NC(=O)[C@@H](Cc1c[nH]c2ccccc12)NC(=O)[C@@H](CO)NC(=O)[C@@H](C)NC(=O)CNC(=O)[C@H](N)CC(C)C)C(N)=O,Non-Toxic,–
Active,28%,CC(C)C[C@@H](N)C(=O)NCC(=O)N[C@H](C)C(=O)N[C@H](CO)C(=O)N[C@H](Cc1c[nH]c2ccccc12)C(=O)N[C@H](Cc1cnc[nH]1)C(=O)N[C@H](CCCNC(=N)N)C(=O)N1CCC[C@@H]1C(=O)NCCOCCOCCOCCC(=O)NCCCC[C@H](NC(=O)CCOCCOCCOCCNC(=O)[C@H]1CCCN1C(=O)[C@@H](CCCNC(=N)N)NC(=O)[C@@H](Cc1cnc[nH]1)NC(=O)[C@@H](Cc1c[nH]c2ccccc12)NC(=O)[C@@H](CO)NC(=O)[C@@H](C)NC(=O)CNC(=O)[C@H](N)CC(C)C)C(N)=O,Non-Toxic,–
Active,48%,CC(C)C[C@@H](N)C(=O)NCC(=O)N[C@H](C)C(=O)N[C@H](CO)C(=O)N[C@H](Cc1c[nH]c2ccccc12)C(=O)N[C@H](Cc1cnc[nH]1)C(=O)N[C@H](CCCNC(=N)N)C(=O)N1CCC[C@@H]1C(=O)N[C@H](CC(=O)O)C(=O)N[C@H](CCCCN)C(=O)NCCOCCOCCOCCOCCOCCOCCOCCC(=O)NCCCC[C@H](NC(=O)CCOCCOCCOCCOCCOCCOCCOCCNC(=O)[C@@H](CCCCN)NC(=O)[C@@H](CC(=O)O)NC(=O)[C@H]1CCCN1C(=O)[C@@H](CCCNC(=N)N)NC(=O)[C@@H](Cc1cnc[nH]1)NC(=O)[C@@H](Cc1c[nH]c2ccccc12)NC(=O)[C@@H](CO)NC(=O)[C@@H](C)NC(=O)CNC(=O)[C@H](N)CC(C)C)C(N)=O,Non-Toxic,–
